The values that follow come from ChEMBL document CHEMBL4613249, “Serendipitous Discovery of Leucine and Methionine Depletion Agents during the Search for Polyamine Transport Inhibitors” (J Med Chem, 2020).

The subject of series [1] is L3.6pl. As to the kind of experiment: Potentiation of 2 uM N-(anthracenylmethyl) homospermidine-induced toxicity in human L3.6PL cells assessed as increase in Ant-44-induced reduction in cell growth measured after 72 hrs in presence of amine oxidase suppressor aminoguanidine by MTS assay. The class given is functional, cell-based. Put shortly: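 L3.6pl cells (500 cells/well) were pretreated 24 h with 250 μM aminoguanidine in PBS, then given Ant-44 (2 μM) with increasing compound for 72 h at 37°C. MTS growth was read, with EC50 relative to the Ant-44-only control.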
A general note: Tetrazolium assays rely on reduction of a dye to a coloured formazan, in cell work by metabolically active cells.

In series [2] the test system is CHO-K1. As to the kind of experiment: Inhibition of polyamine transporter in DFMO-treated CHOK1 cells assessed as prevention of spermidine entry into cells by measuring rescue of DFMO-induced reduction in cell growth at 1 to 10 uM measured after 48 hrs in presence of amine oxidase suppressor aminoguanidine by MTS assay. Type of series: cell-based. The following applies: Cricetulus griseus. Put shortly:
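CHO K1 cells (1000 cells/well) were pre-incubated 24 h with 1 mM aminoguanidine. They were then given fixed DFMO (4.2 mM) and spermidine (1 μM) plus increasing compound doses for 48 h at 37°C. EC50 is the concentration bringing MTS relative growth halfway between the DFMO+Spd and DFMO-only controls. Runs were done twice in triplicate, with SD.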

The subject of series [3] is CHO-K1. The experiment in a line: Inhibition of polyamine transporter in CHOK1 cells assessed as rescue of 2.4 uM N-(anthracenylmethyl) homospermidine-induced toxicity by measuring cell growth at 7 uM measured after 48 hrs in presence of amine oxidase suppressor aminoguanidine by MTS assay (reference value: 23%). The class given is cell-based. Set-up: scale not given: the % may be the effect or the level left. The following applies: Cricetulus griseus. Summed up: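 CHO K1 cells (1000 cells/well, aminoguanidine 1 mM preincubation) were given a toxic Ant-44 dose (2.4 μM) with candidate compound at 5 or 7 μM. Cells were incubated 48 h at 37°C, and relative growth versus untreated control was read by MTS.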

In series [4] the test system is L3.6pl. As to the kind of experiment: Cytotoxicity against human L3.6PL cells assessed as reduction in cell viability at 5 uM measured after 72 hrs by MTS assay. The class given is cell-based.
For series [5], the system named is CHO-K1. The experiment in a line: Potentiation of 0.5 uM N-(anthracenylmethyl) homospermidine-induced toxicity in CHOK1 cells assessed as increase in Ant-44-induced reduction in cell growth measured after 48 hrs in presence of amine oxidase suppressor aminoguanidine by MTS assay. Type of series: functional, cell-based. The following applies: Cricetulus griseus. Put shortly:
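CHO K1 cells were pretreated 24 h with 1 mM aminoguanidine, then given fixed Ant-44 (0.5 μM) plus increasing compound (up to 5 μM) for 48 h at 37°C. MTS growth was read, with EC50 defined as the dose halving growth relative to Ant-44 alone. Runs were done twice in triplicate, with SD.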

Series [6] concerns CHO-K1. The experiment in a line: Cytotoxicity against CHOK1 cells assessed as effect on cell growth at < 7 uM measured after 48 hrs by MTS assay. The class given is cell-based, Cricetulus griseus. The following applies: chinese hamster, cho-k1, 48 h.
Series [7] relates to CHO-K1. The experiment in a line: Cytotoxicity against CHOK1 cells assessed as effect on cell growth at 10 uM measured after 48 hrs by MTS assay. The class given is cell-based, Cricetulus griseus. The following applies: chinese hamster, cho-k1, 48 h.
The test system of series [8] is L3.6pl. As to the kind of experiment: Cytotoxicity against human L3.6PL cells assessed as reduction in cell viability measured after 72 hrs by MTS assay. Type of series: cell-based. Summed up: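 L3.6pl cells, 500 cells/well in RPMI 1640 with 10% FBS and 250 μM aminoguanidine, plated overnight. Compound in PBS added, then 72 h at 37°C. MTS absorbance at 490 nm. IC50 is the dose giving 50% relative growth versus untreated control. Run twice in triplicate.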

For series [9], the target named is Large neutral amino acids transporter small subunit 1 (Homo sapiens) (UniProt Q01650). As to the kind of experiment: Inhibition of LAT1-mediated [3H]-leucine uptake in human L3.6PL cells at 30 uM and 37 degree C measured after 2 mins by scintillation counter method. The class given is cell-based.
Chain of Large neutral amino acids transporter small subunit 1 (Homo sapiens) (Q01650 whole entry): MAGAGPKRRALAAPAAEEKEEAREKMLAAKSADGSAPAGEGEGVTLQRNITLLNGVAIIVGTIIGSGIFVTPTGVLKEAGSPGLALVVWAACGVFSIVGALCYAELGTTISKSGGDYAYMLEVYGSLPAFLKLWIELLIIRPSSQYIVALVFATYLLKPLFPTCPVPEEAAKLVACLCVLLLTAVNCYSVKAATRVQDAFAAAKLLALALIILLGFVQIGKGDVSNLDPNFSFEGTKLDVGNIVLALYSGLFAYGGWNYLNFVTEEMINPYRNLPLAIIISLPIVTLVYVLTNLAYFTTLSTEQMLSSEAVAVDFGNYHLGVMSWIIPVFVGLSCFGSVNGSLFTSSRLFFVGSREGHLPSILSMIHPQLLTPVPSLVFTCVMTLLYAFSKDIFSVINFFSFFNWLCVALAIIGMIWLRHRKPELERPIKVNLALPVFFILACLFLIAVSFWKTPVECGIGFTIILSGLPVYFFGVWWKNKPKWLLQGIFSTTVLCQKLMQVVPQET

The structures appear in SMILES notation. The source made the active and inactive calls.

For `CC(C)(C)CCN1CCN([C@H](CNCc2ccccc2)Cc2ccccc2)C[C@@H]1Cc1ccccc1`, the 50% effective concentration (EC50) in the series with L3.6pl [1] was 3.27 µM; in the series on CHO-K1 [5] (CHO-K1, 48 h) it was 0.75 µM. The inhibition entry with CHO-K1 [2] was “inactive”. Further, the Activity in the series on CHO-K1 [3] was 2.1%; in the series with L3.6pl [4], “Non-Toxic”; in the series on CHO-K1 [5] it was “Dose-dependent effect”; in the series on CHO-K1 [6] it was “Non-Toxic”; with CHO-K1 [7], “Non-Toxic”. The IC50 in the series on L3.6pl [8] turned out to be 11.7 µM.
Turning to `Nc1cc(COc2c(Cl)cc(C[C@H](N)C(=O)O)cc2Cl)c2oc(-c3ccccc3)nc2c1`, in series [9], the inhibition result is “Active”.

In general, EC50 refers to the concentration needed to bring the measured effect to its halfway point. Broadly, the IC50 is the point on the concentration scale where inhibition reaches its midpoint.
